tolC growth inh – E. coli tolC mutant growth inhibition; E. coli BW25113 tolC mutant growth, OD615; growth inhibition, % at 10 µM (by protocol); 2.2% of 65,000 active;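 active = growth inhibition at or above a cutoff equal to the mean over every tested compound plus 3 SD, cut at about 60% in these data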;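 also: growth measured after 20 h incubation at 37 °C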
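System: E. coli ΔtolC::kan strain BW25113; Buffer or medium: LB broth supplemented with 50 µg/mL kanamycin; Compound: 10 µM final, single dose; Incubation: bacterial growth with compound for 20 h at 37 °C; Signal: A615 absorbance measurement; Evaluation: growth inhibition in percent.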
CYP2C19 activ – activators of human cytochrome P450 2C19. recombinant CYP2C19, luciferin-H EGE luminescence; hits give high values; 0 = fully inhibited enzyme, 1 = untreated enzyme. activation factor at 5 µM. 96,000 tested, under 10 active. AID 1025;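 active = activation factor of at least 2 at 5 µM in the primary screen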;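 also: 0 = wells with 2.5 mM tranylcypromine and 1 = vehicle-only wells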
CYP2C9 inh – blocks human cytochrome P450 2C9. inhibition, % at 5 µM. 20% of 96,000 active. CYP2C9 Supersomes, luciferin-H conversion, luminescence. P11712;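 active = blocking of liver enzyme CYP2C9 beyond about 50% at 5 µM, limit read from the data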
Target sequence (P11712 whole entry, looked up): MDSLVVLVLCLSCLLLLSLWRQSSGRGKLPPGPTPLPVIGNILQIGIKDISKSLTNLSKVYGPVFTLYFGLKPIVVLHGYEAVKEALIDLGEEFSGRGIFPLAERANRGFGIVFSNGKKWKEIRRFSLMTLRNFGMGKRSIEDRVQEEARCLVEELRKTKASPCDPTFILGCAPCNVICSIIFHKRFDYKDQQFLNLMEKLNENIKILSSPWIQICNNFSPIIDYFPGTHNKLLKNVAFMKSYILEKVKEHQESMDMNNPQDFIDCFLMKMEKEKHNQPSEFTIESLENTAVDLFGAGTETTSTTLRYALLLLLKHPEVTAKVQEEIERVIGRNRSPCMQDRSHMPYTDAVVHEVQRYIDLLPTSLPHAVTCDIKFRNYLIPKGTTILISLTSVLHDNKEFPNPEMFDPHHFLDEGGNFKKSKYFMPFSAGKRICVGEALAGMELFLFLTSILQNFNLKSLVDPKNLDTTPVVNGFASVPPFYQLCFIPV
CYP2C9 act – increases human cytochrome P450 2C9 activity. 1.4% of 96,000 active. P11712. recombinant CYP2C9, luciferin-H conversion, luminescence; hits give high values; factor 1 = untreated enzyme, 0 = blocked. activation factor at 5 µM;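 active = activation factor of 2 or more for CYP2C9 at a 5 µM dose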;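 also: 0 = sulfaphenazole-blocked wells and 1 = vehicle-only wells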
CYP2C19 inhib – human CYP2C19 inhibition; inhibition, % at 5 µM; 21% of 96,000 active; P33261; CYP2C19 Supersomes, luciferin-H EGE luminescence, 30 min;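 active = CYP2C19 inhibition above a set limit at 5 µM in the primary screen, cut at about 50% in these data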;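 also: plate controls were negative control wells for no effect and 2.5 mM tranylcypromine positive control for full effect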
E coli WT exp – growth inhibitors of E. coli BW25113 wild type; growth inhibition, % at 100 µM; 0.15% of 98,000 active; OD600 absorbance;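 active = growth inhibition above about 50% at one test dose, limit read from the data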;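 also: growth measured after 20 h incubation at 37 °C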
The depositor's hits bear a star; . = no result shown. Compounds with a hit are over-represented: about 29% of the library has one in this group of screens.

SMILES	tolC growth inh	CYP2C19 activ	CYP2C9 inh	CYP2C9 act	CYP2C19 inhib	E coli WT exp
CC(C)n1c(Nc2ccccc2)nc2ccccc21	-2.6	0.8	1.1	1	19.9	6.0
O=C(Nc1nnc(N2CCCCCC2)s1)c1cc(-c2ccc(Br)cc2)on1	16.7	1.2	15.0	0.8	-18.7	-7.0
COc1ccc(Cl)cc1NC(=O)CC(C)c1ccccc1 (stereo unspecified)	.	0.2	-296.4	4*	84.6*	-1.0
O=C(CSc1nnc(-c2ccc(F)cc2)o1)Nc1ccc(S(=O)(=O)N2CCCC2)cc1	-3.9	0.9	18.0	0.8	5.5	-9.0
Cc1cc(C(=O)Nc2nc3c(s2)CCCC3)cs1	11.7	1	15.9	0.8	3.3	-11.0
O=C(c1cccc(F)c1)N1CCN=C1SCc1cccnc1	-25.6	0.1	82.3*	0.2	91.0*	-7.0
CSc1ccccc1NC(=O)c1ccccc1N(C)S(C)(=O)=O	-5.8	0.7	-22.5	1.2	31.9	1.0
O=c1c2ccccc2ncn1CCCSc1ccc(Cl)cc1	.	0.8	35.6	0.6	22.4	0.0
O=C(NCCc1ccccc1)C1CCCN(S(=O)(=O)c2cccc3nonc23)C1 (stereo unspecified)	-17.7	0.9	9.7	0.9	6.9	-6.0
CN(C)c1ncc(S(=O)(=O)c2ccccc2)c(-c2ccccc2Cl)n1	.	0.2	31.8	0.7	76.4*	-4.0
Cc1oc(-c2ccccc2F)nc1CN1CCC(C(=O)NCc2cccs2)CC1	-3.8	1	-76.4	1.8	-3.2	5.0
O=C(Nc1ccc(S(=O)(=O)N2CCOCC2)cc1)c1ccc(Br)o1	0.3	1	7.6	0.9	-0.8	0.0
O=C(NCCCn1ccnc1)c1cc(-c2cccs2)on1	-11.5	0.2	47.7	0.5	79.3*	3.0
Cc1noc2c1C(c1ccc(N(C)C)cc1)C1=C(CC(C)(C)CC1=O)N2 (stereo unspecified)	.	0.2	20.5	0.8	76.2*	1.0
Cc1cccc(C)c1OCC(=O)Nc1cccc(-c2nnc(-c3ccccc3)o2)c1	-4.5	0.5	89.8*	0.1	54.7*	-17.0
CN(C)CCCN1C(=O)C(O)=C(C(=O)c2cc3ccccc3o2)C1c1ccccn1 (stereo unspecified)	8.1	.	.	.	.	.
CC(C)C(=O)OCCN=C1NS(=O)(=O)c2ccccc21	.	0.9	6.2	0.9	13.0	1.0
COc1ccc(-c2nc3n(n2)C(c2ccncc2)C(C(N)=O)=C(C)N3)cc1 (stereo unspecified)	-17.6	0.8	18.9	0.8	18.5	0.0
CCOC(=O)c1c(NC(=O)C2C3CCC(O3)C2C(=O)O)sc(C)c1-c1ccc(F)cc1 (stereo unspecified)	.	0.8	13.1	0.9	15.6	1.0
O=c1c2ccccc2nc(-c2ccccc2)n1CCN1CCOCC1	-18.1	0.7	12.5	0.9	25.8	-1.0
O=C(c1ccc(F)cc1)N1CCN(C2CC3CCC2C3)CC1 (stereo unspecified)	-8.9	0.2	-1.8	1	75.6*	7.0
O=C(O)c1oc2ccccc2c1CN1CCN(c2ccccc2)CC1	-7.1	1.1	-19.0	1.2	-9.5	-9.0
C=CCNC(=O)c1onc(CSc2cccc(C)c2)c1C(=O)O	.	0.9	65.4*	0.3	12.5	-6.0
O=C(COc1ccccc1)NC(Cc1c[nH]c2ccccc12)C(=O)O (stereo unspecified)	-5.6	0.7	30.9	0.7	25.5	1.0
Cc1ccc(OCc2nc(C#N)c(NCCCn3ccnc3)o2)cc1	-5.6	0	90.7*	0.1	99.1*	1.0
SMILES	tolC growth inh	CYP2C19 activ	CYP2C9 inh	CYP2C9 act	CYP2C19 inhib	E coli WT exp
COc1ccc(C(=O)N=c2nc3ccccn3s2)cc1	-6.9	0.4	33.0	0.7	64.6*	-9.0
CC(C)N(Cc1nc(-c2ccccc2)no1)C(=O)CN1C(=O)c2ccccc2C1=O	6.8	.	.	.	.	2.0
COc1cccc(CNC(=O)CCS(=O)(=O)c2cccc3nsnc23)c1	-12.3	0.4	-33.1	1.3	64.0*	9.0
Cc1occc1C(=O)NCCCCNC(=O)c1ccoc1C	-21.3	1	3.3	1	0.7	7.0
O=C(Cc1ccccc1)Nc1ccccc1N1CCN(c2ccccc2)CC1	63.1*	0.8	14.1	0.9	15.6	0.0
CCOCCn1c(CN2CCC(Cc3ccccc3)CC2)nc2c1c(=O)n(C)c(=O)n2C	31.6	0.8	24.0	0.8	22.2	.
COCCCn1c(-c2ccsc2)nc2c1c(=O)[nH]c(=O)n2Cc1ccccc1	-6.6	1	9.5	0.9	-1.0	-12.0
c1ccc(Nc2nn[nH]n2)cc1	-19.1	1.1	-13.1	1.1	-12.1	-4.0
Cn1c(=Nc2ccccc2)sc2ccccc21	.	0.2	41.4	0.6	81.2*	8.0
Cc1ccc(NS(=O)(=O)c2cccc(C(=O)N3CCOCC3)c2)cc1	-30.8	0.3	39.7	0.6	72.4*	3.0
CCCn1c2ccccc2c2nnc(SC(CC)C(=O)Nc3sc4c(c3C#N)CCCC4)nc21 (stereo unspecified)	.	0.3	89.1*	0.1	70.4*	-13.0
Cc1ccc(C(=O)Nc2nc(=O)n(C)s2)cc1	.	1	12.5	0.9	4.3	-4.0
CCOc1ccc2nc(Cl)c(/C=C/C(=O)c3ccco3)cc2c1	.	0.7	53.1*	0.5	33.3	-5.0
CCCCNC(=O)OCC(CC)NC(=O)OC(C)C (stereo unspecified)	-3.7	0.5	19.5	0.8	53.0*	7.0
CC1CN(S(=O)(=O)c2ccc(NC(=O)CCCN3C(=O)c4ccccc4C3=O)cc2)CC(C)O1 (stereo unspecified)	-7.6	0.7	50.2*	0.5	27.8	-4.0
O=C(c1ccccc1)N1CCN(C(=O)c2ccccc2Br)CC1	-3.6	0.4	30.6	0.7	56.2*	-10.0
O=C(NCc1ccc2c(c1)OCO2)C1CCCN(S(=O)(=O)c2cccnc2)C1 (stereo unspecified)	-10.3	1	49.5	0.5	-1.5	3.0
O=C(COc1cccc2cccnc12)N/N=C1\SCC(=O)N1Cc1ccccc1	.	0.9	6.7	0.9	14.0	13.0
O=C1c2cccnc2C(=O)N1c1ccccc1-c1ccccc1	-13.1	0.4	27.6	0.7	55.7*	-2.0
Cc1cccc(CC2CC(=O)N(C3CCCCC3)C2=O)c1 (stereo unspecified)	23.8	0	58.0*	0.4	98.6*	-4.0
COc1ccc(-n2c(SCC(=O)NCC3CCCO3)nc3ccccc32)cc1 (stereo unspecified)	.	0.1	89.7*	0.1	92.9*	-9.0
COc1ccc(CC(=O)NCc2ccccc2)cc1S(=O)(=O)N1CCOCC1	-23.5	1	5.2	0.9	-0.2	7.0
COc1ccccc1NC(=O)N1CCC(c2nnc(SCC(N)=O)n2C)CC1	.	1.1	-0.9	1	-8.8	-1.0
O=C(Nc1ccc(Cl)cc1)N1CCC(c2nc(-c3ccccc3Cl)no2)CC1	.	1	5.2	0.9	0.2	-22.0
CCOC(=O)c1[nH]c2ccccc2c1NC(=O)c1ccc(Br)o1	19.9	.	.	.	.	.
CCc1cccc2c(SC(C)C(=O)NCC3CCCO3)nc(-c3ccccc3)nc12 (stereo unspecified)	.	0.6	60.8*	0.4	35.7	-9.0

Screens: PubChem BioAssay, several laboratories
